Broadly, the IC50 is the concentration that gives 50% inhibition. One may read the pKa as the negative logarithm of the acid dissociation constant. Read a low pKa as a stronger acid or weaker base.

Experimental findings from ChEMBL document CHEMBL4396973, “Design and development of a series of borocycles as selective, covalent kallikrein 5 inhibitors” (Bioorg Med Chem Lett, 2019) are described below.

Bounds are passed on as bounds.

One series concerns the target Kallikrein-1 (Homo sapiens, UniProt P06870). Nature of the series: Inhibition of human recombinant N-terminal His-tagged and enterokinase cleavage site-fused KLK1 (19 to 262 residues) expressed in baculovirus infected Sf9 insect cells using R110 labelled GSK3162232A as substrate measured at 30 secs interval for 5 mins by FLINT assay.
In the next series the target is T1, Neutrophil elastase (Homo sapiens, UniProt P08246).
T1 sequence (P08246 whole entry): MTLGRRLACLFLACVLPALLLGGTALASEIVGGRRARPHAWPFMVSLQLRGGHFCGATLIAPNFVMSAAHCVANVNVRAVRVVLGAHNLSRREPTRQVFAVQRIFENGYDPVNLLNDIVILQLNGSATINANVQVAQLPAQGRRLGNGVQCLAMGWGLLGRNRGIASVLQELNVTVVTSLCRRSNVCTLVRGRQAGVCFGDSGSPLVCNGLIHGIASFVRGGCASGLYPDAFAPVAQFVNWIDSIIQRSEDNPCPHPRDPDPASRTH
The series is described as follows: Inhibition of human neutrophil elastase using MeOSuc-AAPV-AMC as substrate incubated for 40 mins by FLINT assay.

In series [1] the target is T2, Suppressor of tumorigenicity 14 protein (Homo sapiens, UniProt Q9Y5Y6).
T2 sequence (Q9Y5Y6 whole entry): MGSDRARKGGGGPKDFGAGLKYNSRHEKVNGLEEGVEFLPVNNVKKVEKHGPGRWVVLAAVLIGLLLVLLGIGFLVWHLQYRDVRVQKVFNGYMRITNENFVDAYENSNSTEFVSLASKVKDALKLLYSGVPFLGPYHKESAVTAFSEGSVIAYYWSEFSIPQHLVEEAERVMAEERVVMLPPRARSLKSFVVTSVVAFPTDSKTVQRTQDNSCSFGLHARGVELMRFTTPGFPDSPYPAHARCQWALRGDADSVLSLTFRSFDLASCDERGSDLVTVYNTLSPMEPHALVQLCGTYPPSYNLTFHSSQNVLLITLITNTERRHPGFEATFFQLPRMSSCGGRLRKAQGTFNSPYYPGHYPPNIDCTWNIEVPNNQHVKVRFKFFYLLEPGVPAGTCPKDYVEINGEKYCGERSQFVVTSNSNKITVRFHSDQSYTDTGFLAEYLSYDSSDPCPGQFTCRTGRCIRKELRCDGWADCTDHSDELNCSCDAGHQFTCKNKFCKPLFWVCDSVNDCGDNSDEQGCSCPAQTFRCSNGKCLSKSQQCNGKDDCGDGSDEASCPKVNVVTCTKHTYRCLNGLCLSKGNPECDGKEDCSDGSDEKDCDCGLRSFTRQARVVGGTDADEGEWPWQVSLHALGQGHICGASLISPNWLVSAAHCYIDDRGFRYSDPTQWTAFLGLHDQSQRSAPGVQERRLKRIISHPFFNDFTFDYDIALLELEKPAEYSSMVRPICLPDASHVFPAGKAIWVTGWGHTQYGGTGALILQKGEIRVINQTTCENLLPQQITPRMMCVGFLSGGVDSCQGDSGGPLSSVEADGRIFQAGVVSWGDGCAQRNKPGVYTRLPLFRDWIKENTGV
The series is described as follows: Inhibition of recombinant human N-terminal Met and 6-His-tagged matriptase (G596 to V855 residues) expressed in Escherichia coli using Boc-QAR-AMC as substrate incubated for 40 mins by FLINT assay.

The next series concerns the target Kallikrein-7 (Homo sapiens, UniProt P49862). Nature of the series: Inhibition of recombinant human C-terminal 10-His-tagged KLK7 (Glu23 to His252 residues) expressed in mouse NS0 cells using 5-FAM-E-A-L-Y-L-V-S-G-C(5-TAMRA) as substrate incubated for 40 mins by FLINT assay.
The next series has as its target Prothrombin (Homo sapiens, UniProt P00734). The series is described as follows: Inhibition of human recombinant C-terminal 10-His-tagged thrombin (M1 to E622 residues) expressed in mouse NS0 cells using BOC-VPR-AMC as substrate incubated for 40 mins by FLINT assay.
A further series concerns the target Plasma kallikrein (Homo sapiens, UniProt P03952). The series is described as follows: Inhibition of human C-terminal 6-His-tagged KLKB1 (G20-A638 residues) expressed in mouse NS0 cells using PFR-AMC as substrate incubated for 40 mins by FLINT assay.
The target in series [2] is T3, Kallikrein-5 (Homo sapiens, UniProt Q9Y337).
T3 sequence (Q9Y337 whole entry): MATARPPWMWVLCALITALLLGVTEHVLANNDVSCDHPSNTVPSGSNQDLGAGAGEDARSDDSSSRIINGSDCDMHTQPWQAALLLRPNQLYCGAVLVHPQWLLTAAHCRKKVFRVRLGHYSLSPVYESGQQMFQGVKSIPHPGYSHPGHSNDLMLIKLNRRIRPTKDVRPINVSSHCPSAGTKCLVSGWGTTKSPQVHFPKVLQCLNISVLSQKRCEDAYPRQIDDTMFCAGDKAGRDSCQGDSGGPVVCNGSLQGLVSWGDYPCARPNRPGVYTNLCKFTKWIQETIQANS
Nature of the series: Inhibition of human recombinant 6His-Q-FLAG-tagged KLK5 expressed in baculovirus infected Sf9 insect cells using (Tos-Gly-Pro-Arg)2[R110].2TFA as substrate measured at 30 secs interval for 5 mins using 1 x 10'10M enzyme by FLINT assay.

The target in another series is Coagulation factor X (Homo sapiens, UniProt P00742). Nature of the series: Inhibition of recombinant human C-terminal 10-His-tagged factor Xa (L24 to K488 residues) expressed in baculovirus infected Sf21 insect cells using Mca-RPKPVE-Nval-WRK(Dnp)-NH2 as substrate incubated for 40 mins by FLINT assay.
The nature of series [3]: Dissociation constant, borocycle pKa of the compound. Type of series: physicochemical.
The target in series [4] is Urokinase-type plasminogen activator (Homo sapiens, UniProt P00749). Nature of the series: Inhibition of recombinant human C-terminal 10-His-tagged urokinase (M1 to L431 residues) expressed in mouse NS0 cells using Z-GGR-AMC as substrate incubated for 40 mins by FLINT assay.
The target in another series is T4, Kallikrein-8 (Homo sapiens, UniProt O60259).
T4 sequence (O60259 whole entry): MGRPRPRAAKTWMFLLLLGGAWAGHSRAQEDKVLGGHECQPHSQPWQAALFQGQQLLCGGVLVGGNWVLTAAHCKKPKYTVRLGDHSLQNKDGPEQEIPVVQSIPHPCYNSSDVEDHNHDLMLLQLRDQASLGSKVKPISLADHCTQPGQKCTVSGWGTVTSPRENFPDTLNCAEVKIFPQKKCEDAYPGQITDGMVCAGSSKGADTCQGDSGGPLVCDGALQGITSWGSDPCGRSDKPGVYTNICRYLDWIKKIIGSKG
Nature of the series: Inhibition of recombinant human C-terminal 10-His-tagged KLK8 (Gln29 to Gly260 residues) expressed in mouse NS0 cells using BOC-VPR-AMC as substrate incubated for 40 mins by FLINT assay.

Another series concerns the target T5, Kallikrein-14 (Homo sapiens, UniProt Q9P0G3).
T5 sequence (Q9P0G3 whole entry): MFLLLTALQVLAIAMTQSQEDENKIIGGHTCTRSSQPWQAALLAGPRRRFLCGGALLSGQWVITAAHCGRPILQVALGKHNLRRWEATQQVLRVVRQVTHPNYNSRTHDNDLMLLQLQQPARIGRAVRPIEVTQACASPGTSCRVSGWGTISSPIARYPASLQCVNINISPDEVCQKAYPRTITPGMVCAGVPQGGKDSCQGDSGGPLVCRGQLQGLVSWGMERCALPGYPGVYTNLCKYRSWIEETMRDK
The series is described as follows: Inhibition of recombinant human C-terminal 10-His-tagged KLK14 (Q19 to M248 residues) expressed in mouse NS0 cells using BOC-VPR-AMC as substrate incubated for 40 mins by FLINT assay.

Another series is filed under the species Homo sapiens. The series is described as follows: Selectivity ratio of IC50 for human C-terminal 6-His-tagged KLKB1 (G20 to A638 residues) expressed in mouse NS0 cells to IC50 for human recombinant 6His-Q-FLAG-tagged KLK5 expressed in baculovirus infected Sf9 insect cells.
Series [5] deals with T3, Kallikrein-5. The series is described as follows: Inhibition of human recombinant 6His-Q-FLAG-tagged KLK5 expressed in baculovirus infected Sf9 insect cells using (Tos-Gly-Pro-Arg)2[R110].2TFA as substrate measured at 30 secs interval for 5 mins by FLINT assay. Put shortly: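 Standard KLK5 assay format. Its theoretical tight-binding limit corresponds to pIC50 8.4.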

With `N=C(N)c1ccc(C2Cc3ccc(C(F)(F)F)cc3B(O)O2)cc1OCc1cccnc1` (racemic), the IC50 was 0.398 µM at Kallikrein-1; more than 100 µM on Neutrophil elastase; 2 µM in [1]; 39.8 µM at Kallikrein-7; 3980 nM at Prothrombin; 10 nM against Plasma kallikrein. The IC50 at Kallikrein-5 [2] was 0.501 nM; at Coagulation factor X, 1.58 µM; in [4], 12.6 µM; at Kallikrein-8, 25.1 nM; on Kallikrein-14, 126 nM. The pKa in [3] is 4.54.
Turning to `N=C(N)c1ccc(C2Cc3ccccc3B(O)O2)cc1OCc1cccc(Cl)c1` (racemic), the IC50 was 1.58 µM at Kallikrein-1; 15.8 µM against Neutrophil elastase; 0.0126 µM in series [1]; 39.8 µM at Kallikrein-7; 398 nM on Prothrombin; 5.01 nM on Plasma kallikrein. Also, the IC50 at Kallikrein-5 [2] was 5.01 nM; on Coagulation factor X, 2 µM; in series [4], 0.0631 µM; on Kallikrein-8 it was 100 nM; at Kallikrein-14, 251 nM; at Kallikrein-5 [5], 0.00794 µM. The Ratio IC50 in the series filed under Homo sapiens amounted to 10.
Regarding `N=C(N)c1ccc(C2Cc3cc(Cl)c(F)cc3B(O)O2)cc1OCc1cccnc1` (racemic), the IC50 at Kallikrein-1 was 3.98 to 6.31 µM; against Neutrophil elastase it was 1.26 µM; in [1], 15.8 µM; on Kallikrein-7, more than 100 µM; at Prothrombin, 2000 nM; against Plasma kallikrein, 200 nM. Besides, the IC50 on Kallikrein-5 [2] was 1.26 nM; at Coagulation factor X, 5.01 µM; in series [4] it was 79.4 µM; on Kallikrein-8 it was 251 nM; on Kallikrein-14, 200 nM. For the same compound, in series [3], the pKa is 4.26.
`N=C(N)c1ccc(C2OB(O)c3ccccc32)cc1` (racemic): the IC50 at Kallikrein-1 was 79.4 µM; on Kallikrein-5 [5], 398 µM.
Take `N=C(N)c1ccc(C2Cc3ccccc3B(O)O2)cc1OCc1ccccc1Cl` (racemic): the 50% inhibitory concentration (IC50) was 0.631 µM on Kallikrein-1; 6.31 µM against Neutrophil elastase; 7.94 µM in series [1]; 39.8 µM on Kallikrein-7; 3160 nM at Prothrombin; 50.1 nM against Plasma kallikrein. Also, the IC50 is 7.94 nM on Kallikrein-5 [2]; 10 µM at Coagulation factor X; 50.1 µM in [4]; 251 nM at Kallikrein-8; 1580 nM at Kallikrein-14; 0.01 µM at Kallikrein-5 [5]. The Ratio IC50 in the series listed under Homo sapiens came out at 10.
As for `N=C(N)c1ccc(COc2cccc3c2B(O)OC3)cc1`, the IC50 at Kallikrein-1 was 501 µM; at Kallikrein-5 [5], 31.6 µM.
The corresponding values for `N=C(N)c1ccc(COc2ccc3c(c2)B(O)OC3)cc1` are 39.8 µM and 39.8 µM.
The corresponding values for `N=C(N)c1cccc(COc2ccc3c(c2)B(O)OC3)c1` are 158 µM and 12.6 µM.
On to `N=C(N)c1ccc(C2CCCB(O)O2)cc1` (racemic), for which the IC50 on Kallikrein-1 is 63.1 µM; on Kallikrein-5 [5], 39.8 µM.
The corresponding values for `N=C(N)c1ccc(CNc2cccc3c2B(O)OC3)cc1` are 7.94 µM and 200 µM.
The corresponding values for `N=C(N)c1cccc(C2Cc3ccccc3B(O)O2)c1` (racemic) are 0.501 µM and 3.98 µM.
For the compound `N=C(N)c1ccc(CC2OB(O)c3cc(F)ccc32)cc1OCc1cccnc1` (racemic), the IC50 was 0.316 to 3.98 µM at Kallikrein-1; 1.58 µM against Neutrophil elastase; 63.1 µM in [1]; more than 100 µM at Kallikrein-7; 2000 nM at Prothrombin; 794 nM at Plasma kallikrein. Further, the IC50 at Kallikrein-5 [2] was 1.58 nM; on Coagulation factor X, 5.01 µM; in series [4], 79.4 µM; at Kallikrein-8, 7940 nM; on Kallikrein-14, 12600 nM; on Kallikrein-5 [5] it was 0.0126 µM. Further, the pKa in series [3] stood at 4.77. The Ratio IC50 in the series filed under Homo sapiens was found to be 10.
As for `N=C(N)c1ccc(OCc2ccc3c(c2)B(O)OC3)cc1`, the IC50 at Kallikrein-1 was 10 µM; on Kallikrein-5 [5], 6.31 µM.
The corresponding values for `N=C(N)c1ccc(COc2ccc3c(c2)COB3O)cc1` are 158 µM and 6.31 µM.
Consider `N=C(N)c1ccc(C2Cc3ccc(F)cc3B(O)O2)cc1OCc1cccnc1` (racemic), for which the IC50 at Kallikrein-1 was 3.98 µM; on Neutrophil elastase, 31.6 µM; in series [1], 10 µM; on Kallikrein-7 it was more than 100 µM; on Prothrombin, 10000 nM; at Plasma kallikrein it was 79.4 nM. The IC50 at Kallikrein-5 [2] was 7.94 nM; on Coagulation factor X it was 63.1 µM; in series [4], more than 100 µM; on Kallikrein-8, 316 nM; at Kallikrein-14 it was 316 nM; at Kallikrein-5 [5], 0.00631 µM. Also, in series [3], the pKa is 4.66. Besides, the Ratio IC50 in the series filed under Homo sapiens is 10.
For `N=C(N)c1ccc(Oc2ccc3c(c2)B(O)OC3)cc1`, the IC50 on Kallikrein-1 was 25.1 µM; at Kallikrein-5 [5], 50.1 µM.
